Assay outcomes (PubChem)
Kir21 block = inhibitors of mouse Kir2.1 inward-rectifier potassium channel; P35561; HEK293-Kir2.1, FluxOR thallium flux fluorescence; hits give low values; B-score at 10 µM; 310,000 compounds, 0.85% hits; AID 1672;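 active = fluorescence ratio B-score at or below minus 3 SD of library scores, with starting-brightness B-score within 2 SD, cut at about -4.2 in these data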;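 also: channel flux triggered by added potassium and thallium sulfate stimulus; B-score of peak minus minimum fluorescence over baseline after thallium stimulus; more negative B-score means stronger Kir2.1 block with less thallium influx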
Target sequence (P35561 whole entry, looked up): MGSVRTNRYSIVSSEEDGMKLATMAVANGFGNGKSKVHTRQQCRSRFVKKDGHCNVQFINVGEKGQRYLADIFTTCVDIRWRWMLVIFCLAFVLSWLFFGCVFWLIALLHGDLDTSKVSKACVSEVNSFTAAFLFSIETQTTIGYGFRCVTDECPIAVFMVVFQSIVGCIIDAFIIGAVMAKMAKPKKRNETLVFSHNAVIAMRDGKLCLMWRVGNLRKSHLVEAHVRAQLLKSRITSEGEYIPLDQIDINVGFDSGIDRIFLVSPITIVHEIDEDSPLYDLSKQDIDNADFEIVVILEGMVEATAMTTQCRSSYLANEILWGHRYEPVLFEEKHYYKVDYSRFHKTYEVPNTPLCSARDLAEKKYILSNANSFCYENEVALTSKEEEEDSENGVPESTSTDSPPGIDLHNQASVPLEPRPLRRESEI
TRPC4 potent = TRPC4 (mouse) allosteric potentiation; B-score at 10 µM; Q9QUQ5; HEK293 TRPC4beta/mu-opioid, DAMGO EC20, Fluo-4 Ca2+ flux; hits give high values; 310,000 compounds, 0.42% hits;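 active = B-score of calcium response area above 5 SD of library B-scores, with initial fluorescence ratio within 5 SD of library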
TRPC4 act = activators of mouse TRPC4 channel; Q9QUQ5; HEK293 TRPC4beta/mu-opioid, Fluo4 calcium fluorescence; hits give high values; B-score at 10 µM; 310,000 compounds, 0.49% hits;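 active = B-score above 5 SD of library B-scores, and initial fluorescence ratio not above library mean plus 5 SD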;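 also: positive B-score marks a calcium rise read as TRPC4 activation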
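Material: HEK293 stable line with TRPC4beta plus mu-opioid receptor; technique: Fluo4 calcium-sensitive dye fluorescence, kinetic, 1 Hz baseline; timing: Fluo4 dye loading 45 min at room temperature, 110 s recording; controls: assay buffer as low control, maximal DAMGO as high control; read-out: integrated baseline-normalised fluorescence ratio, converted to per-well B score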
TRPC6 activator = activates the mouse TRPC6 cation channel; Q61143; HEK293-TRPC6 membrane potential dye fluorescence; hits give high values; B-score at 10 µM; 310,000 compounds, 0.13% hits; AID 2550;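 active = B-score of the integrated fluorescence ratio above library mean plus 3 SD, and starting fluorescence ratio within library mean plus 5 SD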;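 also: higher score means more depolarization so channel activation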
TRPC6 inh = blocks the mouse TRPC6 cation channel | Q61143 | B-score at 10 µM | HEK293-TRPC6, membrane potential dye, ACh-evoked depolarization; hits give low values | 310,000 compounds, 1.1% hits;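 active = B-score under library mean minus 3 SD, initial fluorescence not abnormally high, positive integrated signal ratio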;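 also: B-score derived from integrated fluorescence ratio over the kinetic read; more negative B-score means stronger inhibition of depolarization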
TRPC4 block = TRPC4 (mouse) channel inhibition; HEK293 TRPC4beta/mu-opioid, DAMGO-evoked Fluo4 calcium flux; hits give low values; B-score at 10 µM; 300,000 compounds, 0.39% hits; AID 2247;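 active = B-score over 3 SD under the library average, no early fluorescence shift, positive overall ratio signal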
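Assay system: TRPC4beta/mu-opioid receptor HEK293 cell line; compound dosing: single concentration per test compound; detection: Fluo4 Ca2+ flux fluorescence; evaluation: per-well B score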
TRPC4 sel inh 2 = mouse TRPC4 off-target activity of TRPC6 inhibitors, second screen; shares compounds with TRPC6 inh; HEK293 TRPC4/MOR, membrane potential dye fluorescence; channel activated by saturating DAMGO dose; inhibition, % at 10 µM; 920 compounds, 42% hits; AID 2776;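 active = compounds whose fluorescence signal differed from control wells by over 3 SD, either direction, in both duplicate plates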
TRPC4 spec = tests whether TRPC6 inhibitors also affect mouse TRPC4; shares compounds with TRPC6 inh; HEK293 TRPC4/mu-opioid, membrane potential fluorescence; activity change, negative = inhibition, % at 10 µM; 920 compounds, 61% hits; AID 2777;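 active = rise or fall in signal beyond 3 SD of buffer-only wells in both replicate plates, either sign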;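 also: integrated kinetic ratio of fluorescence range over baseline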
HEK293 MPD ctr 2-1 = second check of TRPC6 inhibitor effects in parental HEK293 cells; shares compounds with TRPC6 inh; parental HEK293 membrane potential dye fluorescence; maximal acetylcholine challenge after compound addition; signal change vs control, % at 10 µM; 920 compounds, 31% hits;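 active = membrane potential signal moving either way by over 3 SD of the maximum-effect control, in both duplicate plates, meaning non-specific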
HEK293 MPD ctr-1 = parental HEK293 nonspecific activity of TRPC6 inhibitors; shares compounds with TRPC6 inh; parental HEK293 membrane potential dye fluorescence; membrane potential signal change, % at 10 µM; 920 compounds, 60% hits; AID 2780;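 active = membrane potential signal shifting up or down by more than 3 SD of buffer-only wells, on both duplicate plates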
HEK293 MPD ctr-2 = counter-screen for TRPC6 modulators: effect in parental HEK293 cells; shares compounds with TRPC6 inh; membrane potential dye fluorescence; membrane potential signal change, % at 10 µM; 2,400 compounds, 51% hits;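 active = membrane potential signal moves up or down beyond 5 SD from buffer-only wells, on both duplicate plates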
HEK293 MPD ctr 2-2 = second check of TRPC6 modulator effects in parental HEK293 cells; membrane potential dye fluorescence; after compound, maximal acetylcholine stimulation; AID 488926; inhibition, % at 10 µM; 2,400 compounds, 14% hits; shares compounds with TRPC6 inh;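 active = membrane potential signal drops by more than 5 SD from the mean control signal, in both duplicate plates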
TRPC4 ctr mod = mouse TRPC4 off-target activity of TRPC6 modulators; 2,400 compounds, 69% hits; shares compounds with TRPC6 inh; percent change from control (negative = decrease, positive = increase), % at 10 µM; HEK293 TRPC4/mu-opioid, membrane potential fluorescence;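 active = membrane potential signal moved up or down beyond 5 SD of buffer control wells, in both duplicate plates, actives on both sides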
TRPC4/MOR inh 2 = second check of whether TRPC6 modulators also affect mouse TRPC4. shares compounds with TRPC6 inh. HEK293 TRPC4/mu-opioid, membrane potential dye fluorescence; stimulated with maximal-effect DAMGO. inhibition, % at 10 µM. 2,400 compounds, 55% hits;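 active = drop in membrane potential signal beyond 5 SD of the control wells in both duplicate plates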;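 also: TRPC4 counter screen for TRPC6 hits run under conditions tuned for TRPC6 not TRPC4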
TRPC6 inh conf = confirmation of mouse TRPC6 inhibitors. shares compounds with TRPC6 inh. HEK293-TRPC6, membrane potential dye, ACh-evoked depolarization. inhibition, % at 10 µM. 3,300 compounds, 43% hits. AID 488960;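 active = fluorescence ratio falls more than 5 SD below the full-stimulation control mean, in both duplicate runs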;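 also: integrated fluorescence ratio of peak minus minimum over baseline after agonist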
TRPC6 act conf = confirmation of mouse TRPC6 activators | shares compounds with TRPC6 inh | HEK293-TRPC6 membrane potential dye fluorescence, FDSS | activation, % at 10 µM | 2,800 compounds, 11% hits | AID 488961;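 active = ratio signal rise beyond 5 SD above unstimulated control wells' mean, seen in both duplicate runs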
Numbers stand for hits; ! = a repeat was not active. Rows were chosen to be rich in hits. Some 2.9% of all compounds tested hit in one or more screens of this group.

How did CC(C)C(NC(=O)c1ccco1)C(=O)NCC(c1ccco1)N(C)C (stereo unspecified) do in these assays?
Kir21 block: inactive; TRPC4 potent: inactive; TRPC4 act: inactive; TRPC6 activator: inactive; TRPC6 inh: inactive; TRPC4 block: inactive

How did O=C(N/N=C/c1ccccn1)c1ccc([N+](=O)[O-])cc1Cl do in these assays?
Kir21 block: inactive; TRPC4 potent: inactive; TRPC4 act: inactive; TRPC6 activator: inactive; TRPC6 inh: inactive; TRPC4 block: inactive

How did COc1ccc(C2NC(=O)NC(c3ccccc3)=C2c2nc3ccccc3s2)cc1 (stereo unspecified) do in these assays?
Kir21 block: inactive; TRPC4 potent: inactive; TRPC4 act: inactive; TRPC6 activator: inactive; TRPC6 inh: inactive; TRPC4 block: inactive

What do the screens show for `OC(COc1ccccc1F)CN1CCC(Cc2ccccc2)CC1` (stereo unspecified)?
Kir21 block: inactive; TRPC4 potent: inactive; TRPC4 act: inactive; TRPC6 activator: inactive; TRPC6 inh: -5.06; TRPC4 block: inactive; HEK293 MPD ctr-2: 155.0%; HEK293 MPD ctr 2-2: inactive; TRPC4 ctr mod: 25.0%; TRPC4/MOR inh 2: 44.0%; TRPC6 inh conf: inactive

How did Cc1c(CN(C)C)c2c(n1Cc1ccccc1)C(=O)c1ccccc1-2 do in these assays?
Kir21 block: inactive; TRPC4 potent: inactive; TRPC4 act: inactive; TRPC6 activator: inactive; TRPC6 inh: -7; TRPC4 block: -6; HEK293 MPD ctr-2: -174%; HEK293 MPD ctr 2-2: inactive; TRPC4 ctr mod: -33%; TRPC4/MOR inh 2: 78%; TRPC6 inh conf: 44%; TRPC6 act conf: inactive

What do the screens show for `O=C1C2CC=CCC2C(=O)N1c1ccc(NCCc2ccccc2)c([N+](=O)[O-])c1` (stereo unspecified)?
Kir21 block: inactive; TRPC4 potent: inactive; TRPC4 act: inactive; TRPC6 activator: inactive; TRPC6 inh: inactive; TRPC4 block: inactive

What do the screens show for `Cc1cc(CSC(=N)N)c(CSC(=N)N)cc1C`?
Kir21 block: inactive; TRPC4 potent: inactive; TRPC4 act: 130; TRPC6 activator: inactive; TRPC6 inh: -6.8; TRPC4 block: inactive; HEK293 MPD ctr-2: -264%; HEK293 MPD ctr 2-2: 58%; TRPC4 ctr mod: -36%; TRPC4/MOR inh 2: inactive; TRPC6 inh conf: 47%; TRPC6 act conf: inactive

What do the screens show for `CCCOP(=O)(c1ccc(N(C)C)cc1)C(O)c1ccccc1OC` (stereo unspecified)?
Kir21 block: inactive; TRPC4 potent: inactive; TRPC4 act: inactive; TRPC6 activator: inactive; TRPC6 inh: inactive; TRPC4 block: inactive

What do the screens show for `O=C(NC1CCCCC1)C1CCCN1S(=O)(=O)c1ccc(F)cc1` (stereo unspecified)?
Kir21 block: inactive; TRPC4 potent: inactive; TRPC4 act: inactive; TRPC6 activator: inactive; TRPC6 inh: -8.07; TRPC4 block: inactive; TRPC4 sel inh 2: inactive; TRPC4 spec: inactive; HEK293 MPD ctr 2-1: inactive; HEK293 MPD ctr-1: inactive; TRPC6 inh conf: inactive; TRPC6 act conf: inactive

How did Cc1ccc2ccc3cccnc3c2n1 do in these assays?
Kir21 block: inactive; TRPC4 potent: inactive; TRPC4 act: inactive; TRPC6 activator: inactive; TRPC6 inh: -5.8; TRPC4 block: inactive; HEK293 MPD ctr-2: -248%; HEK293 MPD ctr 2-2: inactive; TRPC4 ctr mod: -36%; TRPC4/MOR inh 2: inactive; TRPC6 inh conf: 44%; TRPC6 act conf: inactive

What do the screens show for `CCN1CCC[C@H]1CNC(=O)c1c(O)c(Cl)cc(Cl)c1OC`?
Kir21 block: inactive; TRPC4 potent: inactive; TRPC4 act: inactive; TRPC6 activator: inactive; TRPC6 inh: -7.4!; TRPC4 block: inactive; TRPC4 sel inh 2: inactive; TRPC4 spec: inactive; HEK293 MPD ctr 2-1: inactive; HEK293 MPD ctr-1: inactive; TRPC6 inh conf: inactive; TRPC6 act conf: inactive

How did Fc1ccc2[nH]c3c(c2c1)CN(C(=S)NCc1ccccc1)CC3 do in these assays?
Kir21 block: inactive; TRPC4 potent: inactive; TRPC4 act: inactive; TRPC6 activator: inactive; TRPC6 inh: -12; TRPC4 block: inactive; TRPC4 sel inh 2: inactive; TRPC4 spec: -13%; HEK293 MPD ctr 2-1: inactive; HEK293 MPD ctr-1: inactive; TRPC6 inh conf: 127%

Results for COCCCN(C(=O)Nc1ccccc1)C(C)c1ccncc1 (stereo unspecified) ?
Kir21 block: inactive; TRPC4 potent: inactive; TRPC4 act: inactive; TRPC6 activator: inactive; TRPC6 inh: inactive; TRPC4 block: inactive

Results for Cc1nc2c(C)cccc2c2c1COC2 ?
Kir21 block: inactive; TRPC4 potent: inactive; TRPC4 act: inactive; TRPC6 activator: inactive; TRPC6 inh: -9.08; TRPC4 block: inactive; TRPC4 sel inh 2: inactive; TRPC4 spec: -30.4%; HEK293 MPD ctr 2-1: 35.5%; HEK293 MPD ctr-1: -433.5%; TRPC6 inh conf: 61.0%; TRPC6 act conf: inactive

What do the screens show for `Fc1ccc(NC(=S)NC2CC3CCCC(C2)N3Cc2cccs2)cc1` (stereo unspecified)?
Kir21 block: inactive; TRPC4 potent: inactive; TRPC4 act: inactive; TRPC6 activator: inactive; TRPC6 inh: inactive; TRPC4 block: inactive
